pIC50: −log10 of the molar value. Values after ≈ are worked out from the molar mass of the structure shown.
How the values were obtained:
Staphylococcus aureus [1] = assay: Antibacterial activity against Staphylococcus aureus ACH-0192 isolate with gyrA Ser84Leu and grlA Ser80Phe, Ala116Val mutant after 24 hrs by broth microdilution method; format: functional
Staphylococcus aureus [2] = assay: Antibacterial activity against Staphylococcus aureus ACH-0210 isolate with gyrA Ser84Leu and grlA Ser80Phe mutant after 24 hrs by broth microdilution method; format: functional
Staphylococcus aureus [3] = assay: Antibacterial activity against Staphylococcus aureus ACH-0203 isolate with gyrA Ser84Leu and grlA Ser80Phe, Ala116Val mutant after 24 hrs by broth microdilution method; format: functional
Summary of the method: (§1)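 Broth microdilution per CLSI guidelines. MIC taken as the lowest concentration preventing visible growth at 24 h. Each MIC determined at least twice.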

Staphylococcus aureus [4] = assay: Antibacterial activity against Staphylococcus aureus ATCC 33591 isolate after 24 hrs by broth microdilution method; format: functional; conditions: ATCC 33591, 24 h; summary of the method: as §1
Staphylococcus aureus [5] = assay: Antibacterial activity against Staphylococcus aureus ACH-0231 isolate with gyrA Ser84Leu, Glu88Lys and grlA Ser80Tyr, Glu84Gly mutant after 24 hrs by broth microdilution method; format: functional
Staphylococcus aureus [6] = assay: Antibacterial activity against Staphylococcus aureus ACH-0141 isolate with gyrA Ser84Leu, Glu88Val and grlA Ser80Phe, Ala116Val mutant after 24 hrs by broth microdilution method; format: functional
Staphylococcus aureus [7] = assay: Antibacterial activity against Staphylococcus aureus BSA643 isolate with gyrA Ser84Leu and grlA Ser80Tyr, Glu84Gly mutant after 24 hrs by broth microdilution method; format: functional
Staphylococcus aureus [8] = assay: Antibacterial activity against Staphylococcus aureus ATCC 29213 after 24 hrs by broth microdilution method; format: functional; conditions: ATCC 29213, 24 h; summary of the method: as §1
Staphylococcus aureus [9] = assay: (§2) Antibacterial activity against Staphylococcus aureus ACH-0129 isolate with gyrA Ser84Leu, Glu88Val and grlA Ser80Phe, Ala116Val mutant after 24 hrs by broth microdilution method; format: functional
Staphylococcus aureus [10] = assay: Antibacterial activity against Staphylococcus aureus ACH-0204 isolate with gyrA Ser84Leu mutant after 24 hrs by broth microdilution method; format: functional; summary of the method: as §1
Staphylococcus aureus [11] = assay: Antibacterial activity against Staphylococcus aureus ACH-0218 isolate with grlA Glu84Lys mutant after 24 hrs by broth microdilution method; format: functional; summary of the method: as §1
Staphylococcus aureus [12] = assay: Antibacterial activity against Staphylococcus aureus ATCC 700699 isolate with gyrA Ser84Leu, Glu409Lys and grlA Ser80Phe mutant after 24 hrs by broth microdilution method; format: functional; conditions: ATCC 700699, 24 h
Staphylococcus aureus [13] = assay: Antibacterial activity against Staphylococcus aureus ACH-0201 isolate with gyrA Ser84Leu, Glu88Val and grlA Ser80Phe, Ala116Val mutant after 24 hrs by broth microdilution method; format: functional
Staphylococcus aureus [14] = assay: Antibacterial activity against Staphylococcus aureus NY2746 isolate with gyrA Ser84Leu and grlA Ser80Phe mutant after 24 hrs by broth microdilution method; format: functional
Staphylococcus aureus [15] = assay: Antibacterial activity against Staphylococcus aureus BSA678 isolate with gyrA Ser84Leu, Ser85Pro and grlA Ser80Phe, Glu84Lys mutant after 24 hrs by broth microdilution method
Staphylococcus aureus [16] = assay: Antibacterial activity against Staphylococcus aureus ACH-0126 isolate with gyrA Ser84Leu and grlA Ser80Phe mutant after 24 hrs by broth microdilution method; format: functional
Staphylococcus aureus [17] = assay: Antibacterial activity against Staphylococcus aureus ACH-0186 isolate with gyrA Ser84Leu and grlA Ser80Phe, Ala116Val mutant after 24 hrs by broth microdilution method; format: functional
Staphylococcus aureus [18] = assay: Antibacterial activity against Staphylococcus aureus ACH-0206 isolate with gyrA Ser84Leu mutant after 24 hrs by broth microdilution method; format: functional; summary of the method: as §1
Staphylococcus aureus [19] = assay: Antibacterial activity against Staphylococcus aureus ACH-0216 isolate with grlA Ser80Phe mutant after 24 hrs by broth microdilution method; format: functional; summary of the method: as §1
Staphylococcus aureus [20] = assay: Antibacterial activity against Staphylococcus aureus ACH-0221 isolate with gyrA Ser84Leu mutant after 24 hrs by broth microdilution method; format: functional; summary of the method: as §1
Staphylococcus aureus [21] = assay: Antibacterial activity against Staphylococcus aureus BSA678 isolate with gyrA Ser84Leu, Ser85Pro and grlA Ser80Phe, Glu84Lys mutant assessed as doubling time of bacterial growth at 1 ug/ml
Staphylococcus aureus [22] = assay: Antibacterial activity against Staphylococcus aureus ACH-0126 isolate with gyrA Ser84Leu and grlA Ser80Phe mutant assessed as doubling time of bacterial growth at 1 ug/ml; format: functional
Summary of the method: (§3)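 Overnight cultures in MH or Mueller-Hinton II medium at 37°C with aeration were diluted to OD625 of about 0.05. Turbidity was read every 30 min over the first 7 h. Doubling time was estimated from log OD625 versus time growth curves.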

Staphylococcus aureus [23] = assay: Antibacterial activity against Staphylococcus aureus BSA643 isolate with gyrA Ser84Leu and grlA Ser80Tyr, Glu84Gly mutant assessed as doubling time of bacterial growth at 1 ug/ml; format: functional; summary of the method: as §3
Staphylococcus aureus [24] = assay: Antibacterial activity against Staphylococcus aureus ACH-0203 isolate with gyrA Ser84Leu and grlA Ser80Phe, Ala116Val mutant assessed as doubling time of bacterial growth at 1 ug/ml; format: functional; summary of the method: as §3
Staphylococcus aureus [25] = assay: Antibacterial activity against Staphylococcus aureus ACH-0129 isolate with gyrA Ser84Leu, Glu88Val and grlA Ser80Phe, Ala116Val mutant assessed as doubling time of bacterial growth at 1 ug/ml; format: functional; summary of the method: as §3
Staphylococcus aureus [26] = assay: Antibacterial activity against Staphylococcus aureus ACH-0231 isolate with gyrA Ser84Leu, Glu88Lys and grlA Ser80Tyr, Glu84Gly mutant assessed as doubling time of bacterial growth at 1 ug/ml; format: functional; summary of the method: as §3
[27] = Inhibition of Staphylococcus aureus […] topoisomerase 4 grlA S80F mutant decatenation activity assessed as unlinking of DNA microcircles from kinetoplast DNA
Summary of the method: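 Recombinant S. aureus GrlA (Ser80Phe) and GrlB were mixed 1:1 molar on ice for 10 min. kDNA (0.1 μg) with 2 U enzyme, 30 min at 37°C, in 1 mM ATP, 5 mM MgCl2, 250 mM K-glutamate, 50 mM Tris pH 7.5. Reactions stopped with EDTA, run on 1% agarose-TBE and ethidium-stained, minicircles quantitated. IC50 by nonlinear regression.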

Staphylococcus aureus [28] = assay: Antibacterial activity against Staphylococcus aureus ACH-0201 isolate with gyrA Ser84Leu, Glu88Val and grlA Ser80Phe, Ala116Val mutant assessed as doubling time of bacterial growth at 1 ug/ml; format: functional; summary of the method: as §3
Staphylococcus aureus [29] = assay: Antibacterial activity against Staphylococcus aureus ATCC 700699 isolate with gyrA Ser84Leu, Glu409Lys and grlA Ser80Phe mutant assessed as doubling time of bacterial growth at 1 ug/ml; format: functional; summary of the method: as §3
DNA gyrase subunit A = DNA gyrase subunit A (Staphylococcus aureus, UniProt P20831, S84L); assay: Inhibition of Staphylococcus aureus DNA gyrase gyrA S84L mutant supercoiling activity assessed as effect on conversion of relaxed pBR322 DNA to supercoiled form
Staphylococcus aureus [30] = assay: as §2; format: functional; remark: listed apart in the source
Staphylococcus aureus [31] = assay: Antibacterial activity against Staphylococcus aureus ATCC 29213 assessed as doubling time of bacterial growth at 1 ug/ml; format: functional; summary of the method: as §3
Staphylococcus aureus [32] = assay: Antibacterial activity against Staphylococcus aureus ACH-0192 isolate with gyrA Ser84Leu and grlA Ser80Phe, Ala116Val mutant assessed as doubling time of bacterial growth at 1 ug/ml; format: functional; summary of the method: as §3
[33] = Inhibition of Staphylococcus aureus wild-type topoisomerase 4 decatenation activity assessed as unlinking of DNA microcircles from kinetoplast DNA
Summary of the method: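 S. aureus topo IV reconstituted from His-purified recombinant GrlA and GrlB (E. coli BL21(DE3)pLysS expression), mixed 1:1 molar on ice 10 min. 0.1 μg catenated kDNA with 2 U enzyme, 30 min at 37°C in 1 mM ATP, 5 mM DTT, 5 mM MgCl2, 50 μg/ml BSA, 50 mM Tris-HCl pH 7.5, 250 mM potassium glutamate. Products on 1% agarose gel, ethidium-stained, quantitated; IC50 by nonlinear regression.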

Staphylococcus aureus [34] = assay: Antibacterial activity against Staphylococcus aureus ACH-0186 isolate with gyrA Ser84Leu and grlA Ser80Phe mutant assessed as doubling time of bacterial growth at 1 ug/ml; format: functional; summary of the method: as §3
Staphylococcus aureus [35] = assay: Antibacterial activity against Staphylococcus aureus ACH-0130 isolate with gyrA Ser84Leu, Glu88Val and grlA Ser80Phe, Ala116Val mutant assessed as doubling time of bacterial growth at 1 ug/ml; format: functional; summary of the method: as §3
Staphylococcus aureus [36] = assay: Antibacterial activity against Staphylococcus aureus ACH-0141 isolate with gyrA Ser84Leu, Glu88Val and grlA Ser80Phe, Ala116Val mutant assessed as doubling time of bacterial growth at 1 ug/ml; format: functional; summary of the method: as §3
Staphylococcus aureus [37] = assay: Antibacterial activity against Staphylococcus aureus NY2746 isolate with gyrA Ser84Leu and grlA Ser80Phe mutant assessed as doubling time of bacterial growth at 1 ug/ml; format: functional; summary of the method: as §3

Row | SMILES | MIC (Staphylococcus aureus [1]) [mg/L] | MIC (Staphylococcus aureus [2]) [mg/L] | MIC (Staphylococcus aureus [3]) [mg/L] | MIC (Staphylococcus aureus [4]) [mg/L] | MIC (Staphylococcus aureus [5]) [mg/L] | MIC (Staphylococcus aureus [6]) [mg/L] | MIC (Staphylococcus aureus [7]) [mg/L] | MIC (Staphylococcus aureus [8]) [mg/L] | MIC (Staphylococcus aureus [9]) [mg/L] | MIC (Staphylococcus aureus [10]) [mg/L] | MIC (Staphylococcus aureus [11]) [mg/L] | MIC (Staphylococcus aureus [12]) [mg/L] | MIC (Staphylococcus aureus [13]) [mg/L] | MIC (Staphylococcus aureus [14]) [mg/L] | MIC (Staphylococcus aureus [15]) [mg/L] | MIC (Staphylococcus aureus [16]) [mg/L] | MIC (Staphylococcus aureus [17]) [mg/L] | MIC (Staphylococcus aureus [18]) [mg/L] | MIC (Staphylococcus aureus [19]) [mg/L] | MIC (Staphylococcus aureus [20]) [mg/L] | also measured
1 | CC[n+]1c(-c2ccccc2)c2cc(N)ccc2c2ccc(N)cc21.[Br-] [HOMIDIUM BROMIDE] | 2 | 2 | 32 | 16 | 16 | 4 | 16 | 4 | 4 | 4 | 16 | > 64 | 2 | 16 | 4 | 4 | 1 | 4 | 4 | 16 | –
2 | COc1c(-c2ccnc(C)c2)c(F)cc2c(=O)c3c(=O)[nH]sc3n(C3CC3)c12 | 0.5 (≈ 1.26 µM) | 0.125 (≈ 0.315 µM) | 1 (≈ 2.52 µM) | 0.004 (≈ 0.0101 µM) | 2 (≈ 5.03 µM) | 2 (≈ 5.03 µM) | 0.125 (≈ 0.315 µM) | 0.004 (≈ 0.0101 µM) | 0.5 (≈ 1.26 µM) | 0.016 (≈ 0.0403 µM) | 0.008 (≈ 0.0201 µM) | 0.25 (≈ 0.629 µM) | 2 (≈ 5.03 µM) | 0.25 (≈ 0.629 µM) | 0.5 (≈ 1.26 µM) | 0.125 (≈ 0.315 µM) | 0.5 (≈ 1.26 µM) | 0.015 (≈ 0.0377 µM) | 0.008 (≈ 0.0201 µM) | 0.03 (≈ 0.0755 µM) | Time (Staphylococcus aureus [21]): 42 min; Time (Staphylococcus aureus [22]): 34 min; Time (Staphylococcus aureus [23]): 38 min; Time (Staphylococcus aureus [24]): 338 min; Time (Staphylococcus aureus [25]): 40 min; Time (Staphylococcus aureus [26]): 35 min; pIC50 [27]: 4.80; Time (Staphylococcus aureus [28]): 180 min; Time (Staphylococcus aureus [29]): 39 min; pIC50 (DNA gyrase subunit A): 4.28; MIC (Staphylococcus aureus [30]): 0.5 mg/L (≈ 1.26 µM); Time (Staphylococcus aureus [31]): 30 min; Time (Staphylococcus aureus [32]): 121 min; pIC50 [33]: 6.00; Time (Staphylococcus aureus [34]): 34 min; Time (Staphylococcus aureus [35]): 52 min; Time (Staphylococcus aureus [36]): 340 min; Time (Staphylococcus aureus [37]): 33 min
3 | Cc1cc(-c2cc3c(cc2F)c(=O)c2c(=O)[nH]sc2n3C2CC2)ccn1 | 2 (≈ 5.44 µM) | 0.5 (≈ 1.36 µM) | 2 (≈ 5.44 µM) | 0.004 (≈ 0.0109 µM) | 16 (≈ 43.5 µM) | 16 (≈ 43.5 µM) | 0.25 (≈ 0.68 µM) | 0.008 (≈ 0.0218 µM) | 4 (≈ 10.9 µM) | 0.03 (≈ 0.0817 µM) | 0.08 (≈ 0.218 µM) | 0.25 (≈ 0.68 µM) | 8 (≈ 21.8 µM) | 0.5 (≈ 1.36 µM) | 4 (≈ 10.9 µM) | 0.5 (≈ 1.36 µM) | 0.5 (≈ 1.36 µM) | 0.03 (≈ 0.0817 µM) | 0.016 (≈ 0.0435 µM) | 0.03 (≈ 0.0817 µM) | MIC (Staphylococcus aureus [30]): 4 mg/L (≈ 10.9 µM)
4 | COc1c(N2C[C@@H]3CCCN[C@@H]3C2)c(F)cc2c(=O)c(C(=O)O)cn(C3CC3)c12 [MOXIFLOXACIN] | 16 (≈ 39.9 µM) | 4 (≈ 9.96 µM) | 32 (≈ 79.7 µM) | – | 32 (≈ 79.7 µM) | 16 (≈ 39.9 µM) | 16 (≈ 39.9 µM) | 0.06 (≈ 0.149 µM) | 8 (≈ 19.9 µM) | 0.125 (≈ 0.311 µM) | 0.25 (≈ 0.623 µM) | 4 (≈ 9.96 µM) | 16 (≈ 39.9 µM) | 8 (≈ 19.9 µM) | > 64 | 4 (≈ 9.96 µM) | 16 (≈ 39.9 µM) | 0.125 (≈ 0.311 µM) | 0.25 (≈ 0.623 µM) | 0.5 (≈ 1.25 µM) | pIC50 [27]: 4.92; pIC50 [33]: 6.00
